# Assay results taken from ChEMBL document CHEMBL5046302, “Identification and Evaluation of Brominated Carbazoles as a Novel Antibiotic Adjuvant Scaffold in MRSA” (2022).
# Active and inactive are the calls of the source. The calls are words filed in the database; no cut-off is given here.
# Columns and labels:
# Type in all cases: functional
# [1] = test system: Staphylococcus aureus; experiment: Upregulation of mecA gene expression in methicillin-resistant Staphylococcus aureus USA300 at 25 uM by RT-PCR method
# [2] = test system: Staphylococcus aureus; experiment: Potentiation of ceftazidime induced antibacterial activity against methicillin-resistant Staphylococcus aureus USA300 assessed as fold change in ceftazidime MIC at 25 uM after 18 hrs by CLSI protocol based broth microdilution assay
# [3] = test system: Staphylococcus aureus; experiment: Upregulation of mecA gene expression in methicillin-resistant Staphylococcus aureus ATCC 43300 at 25 uM by RT-PCR method
# [4] = test system: Staphylococcus aureus; experiment: Potentiation of oxacillin induced antibacterial activity against methicillin-resistant Staphylococcus aureus ATCC 43300 assessed as fold change in oxacillin MIC at 25 uM after 18 hrs by CLSI protocol based broth microdilution assay
# [5] = test system: Staphylococcus aureus; experiment: Potentiation of ampicillin induced antibacterial activity against methicillin-resistant Staphylococcus aureus COL assessed as fold change in ampicillin MIC at 25 uM after 18 hrs by CLSI protocol based broth microdilution assay
# [6] = test system: Staphylococcus aureus; experiment: Potentiation of oxacillin induced antibacterial activity against methicillin-resistant Staphylococcus aureus assessed as fold decrease in mecA gene expression at 25 uM by RT-qPCR analysis
# In short: (§1)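 Fold dampening is the relative mRNA level of the gene, normalised to 16S rRNA, in oxacillin-treated cells divided by that in cells cotreated with oxacillin plus carbazole. Carbazole was used at 25 or 50 μM, as given in each line.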
# [7] = test system: Staphylococcus aureus; experiment: Potentiation of cefoxitin induced antibacterial activity against methicillin-resistant Staphylococcus aureus USA300 assessed as fold change in cefoxitin MIC at 25 uM after 18 hrs by CLSI protocol based broth microdilution assay
# [8] = test system: Staphylococcus aureus; experiment: Potentiation of cefoxitin induced antibacterial activity against methicillin-resistant Staphylococcus aureus COL assessed as cefoxitin MIC at 25 uM after 18 hrs by CLSI protocol based broth microdilution assay
# [9] = test system: Staphylococcus aureus; experiment: Potentiation of ceftazidime induced antibacterial activity against methicillin-resistant Staphylococcus aureus COL assessed as ceftazidime MIC at 25 uM after 18 hrs by CLSI protocol based broth microdilution assay
# [10] = test system: Staphylococcus aureus; experiment: Upregulation of blaZ gene expression in methicillin-resistant Staphylococcus aureus ATCC 43300 at 25 uM by RT-PCR method
# [11] = test system: Staphylococcus aureus; experiment: Potentiation of ampicillin induced antibacterial activity against methicillin-resistant Staphylococcus aureus COL assessed as ampicillin MIC at 25 uM after 18 hrs by CLSI protocol based broth microdilution assay
# [12] = test system: Staphylococcus aureus; experiment: Potentiation of ceftazidime induced antibacterial activity against methicillin-resistant Staphylococcus aureus COL assessed as fold change in ceftazidime MIC at 25 uM after 18 hrs by CLSI protocol based broth microdilution assay
# [13] = test system: Staphylococcus aureus; experiment: Potentiation of cefoxitin induced antibacterial activity against methicillin-resistant Staphylococcus aureus COL assessed as fold change in cefoxitin MIC at 25 uM after 18 hrs by CLSI protocol based broth microdilution assay
# [14] = test system: Staphylococcus aureus; experiment: Potentiation of oxacillin induced antibacterial activity against methicillin-resistant Staphylococcus aureus USA300 assessed as oxacillin MIC at 25 uM after 18 hrs by CLSI protocol based broth microdilution assay
# [15] = test system: Staphylococcus aureus; experiment: Potentiation of oxacillin induced antibacterial activity against methicillin-resistant Staphylococcus aureus USA100 assessed as fold change in oxacillin MIC at 25 uM after 18 hrs by CLSI protocol based broth microdilution assay
# [16] = test system: Staphylococcus aureus; experiment: Potentiation of ampicillin induced antibacterial activity against methicillin-resistant Staphylococcus aureus ATCC 43300 assessed as fold change in ampicillin MIC at 25 uM after 18 hrs by CLSI protocol based broth microdilution assay
# [17] = test system: Staphylococcus aureus; experiment: Potentiation of ceftazidime induced antibacterial activity against methicillin-resistant Staphylococcus aureus USA100 assessed as ceftazidime MIC at 25 uM after 18 hrs by CLSI protocol based broth microdilution assay
# [18] = test system: Staphylococcus aureus; experiment: Potentiation of oxacillin induced antibacterial activity against methicillin-resistant Staphylococcus aureus ATCC 43300 assessed as oxacillin MIC at 25 uM after 18 hrs by CLSI protocol based broth microdilution assay
# [19] = test system: Staphylococcus aureus; experiment: Potentiation of cefoxitin induced antibacterial activity against methicillin-resistant Staphylococcus aureus USA300 assessed as cefoxitin MIC at 25 uM after 18 hrs by CLSI protocol based broth microdilution assay
# [20] = test system: Staphylococcus aureus; experiment: Potentiation of ceftazidime induced antibacterial activity against methicillin-resistant Staphylococcus aureus ATCC 43300 assessed as ceftazidime MIC at 25 uM after 18 hrs by CLSI protocol based broth microdilution assay
# [21] = test system: Staphylococcus aureus; experiment: (§2) Potentiation of oxacillin induced antibacterial activity against methicillin-resistant Staphylococcus aureus USA300 assessed as fold change in oxacillin MIC at 25 uM after 18 hrs by CLSI protocol based broth microdilution assay
# [22] = test system: Staphylococcus aureus; experiment: Potentiation of ampicillin induced antibacterial activity against methicillin-resistant Staphylococcus aureus ATCC 43300 assessed as ampicillin MIC at 25 uM after 18 hrs by CLSI protocol based broth microdilution assay
# [23] = test system: Staphylococcus aureus; experiment: Potentiation of ceftazidime induced antibacterial activity against methicillin-resistant Staphylococcus aureus ATCC 43300 assessed as fold change in ceftazidime MIC at 25 uM after 18 hrs by CLSI protocol based broth microdilution assay
# [24] = test system: Staphylococcus aureus; experiment: Potentiation of oxacillin induced antibacterial activity against methicillin-resistant Staphylococcus aureus assessed as fold decrease in mecI gene expression at 25 uM by RT-qPCR analysis; in short: as §1
# [25] = test system: Staphylococcus aureus; experiment: Upregulation of blaZ gene expression in methicillin-resistant Staphylococcus aureus USA100 at 50 uM by RT-PCR method
# [26] = test system: Staphylococcus aureus; experiment: Upregulation of mecA gene expression in methicillin-resistant Staphylococcus aureus USA100 at 50 uM by RT-PCR method
# [27] = test system: Staphylococcus aureus; experiment: as §2, with “USA300 harboring stk1 deletion mutant co-transfected with a plasmid bearing stk1” for “USA300”, “50” for “25”
# [28] = test system: Staphylococcus aureus; experiment: Upregulation of blaZ gene expression in methicillin-resistant Staphylococcus aureus ATCC 43300 at 50 uM by RT-PCR method
# [29] = test system: Staphylococcus aureus; experiment: Potentiation of oxacillin induced antibacterial activity against methicillin-resistant Staphylococcus aureus USA300 harboring stk1 deletion mutant assessed as oxacillin MIC at 50 uM after 18 hrs by CLSI protocol based broth microdilution assay
# [30] = test system: Staphylococcus aureus; experiment: Potentiation of oxacillin induced antibacterial activity against methicillin-resistant Staphylococcus aureus USA300 harboring stk1 deletion mutant assessed as fold change in oxacillin MIC at 50 uM after 18 hrs by CLSI protocol based broth microdilution assay
# [31] = test system: Staphylococcus aureus; experiment: Potentiation of oxacillin induced antibacterial activity against methicillin-resistant Staphylococcus aureus USA300 harboring stk1 deletion mutant co-transfected with a plasmid bearing stk1 assessed as oxacillin MIC at 50 uM after 18 hrs by CLSI protocol based broth microdilution assay
# In short: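 Oxacillin MIC by broth microdilution in the USA300 Δstk1 strain complemented with plasmid-borne stk1, with stk1 expression induced. Tested with and without carbazole at 50 μM. Fold change in MIC is taken relative to oxacillin alone.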
# [32] = test system: Staphylococcus aureus; experiment: Upregulation of mecA gene expression in methicillin-resistant Staphylococcus aureus COL at 50 uM by RT-PCR method
structure (smiles),measurement,setting,value
Brc1cccc2[nH]c3ccccc3c12,Activity,[1],inactive
same,fold change (FC),[2],1
same,Activity,[3],inactive
same,fold change (FC),[4],4
same,fold change (FC),[5],1
same,fold change (FC),[6],4
same,fold change (FC),[7],4
same,MIC,[8],256 µg/mL
same,MIC,[9],1020 µg/mL
same,Activity,[10],inactive
same,MIC,[11],32 µg/mL
same,fold change (FC),[12],1
same,fold change (FC),[13],1
same,MIC,[14],8 µg/mL
same,fold change (FC),[15],16
same,fold change (FC),[16],2
same,MIC,[17],512 µg/mL
same,MIC,[18],4 µg/mL
same,MIC,[19],8 µg/mL
same,MIC,[20],64 µg/mL
same,fold change (FC),[21],4
same,MIC,[22],16 µg/mL
same,fold change (FC),[23],2
same,fold change (FC),[24],1.28
Brc1cccc2c1[nH]c1ccccc12,Activity,[25],inactive
same,Activity,[26],inactive
same,fold change (FC),[27],4
same,Activity,[28],inactive
same,MIC,[29],0.25 µg/mL
same,fold change (FC),[30],1
same,MIC,[31],1 µg/mL
same,Activity,[32],inactive
